Consider one molecule from ChEMBL document CHEMBL4308887, “Synthesis and biological evaluation of clovamide analogues with catechol functionality as potent Parkinson's disease agents in vitro and in vivo” (Bioorg Med Chem Lett, 2019).

Activity calls are given as the source filed them. No cut-off for these calls is given here.

As a reminder, the Cmax is the peak of the concentration-time curve. The term Tmax denotes the time at which the peak concentration occurs. In general, EC50 refers to the midpoint of the concentration-response curve.

Data set [1] can be described thus: Volume of distribution at steady state in Sprague-Dawley rat at 5 mg/kg, iv by LC-MS/MS analysis. It counts as ADME, organism-based. To be noted: in vivo, read-out: Vdss. The method, boiled down: (§1)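 Male Sprague–Dawley rats (n = 3) dosed i.v. 5 mg/kg (5% DMSO, 2% F68, 93% saline) or p.o. 25 mg/kg (0.5% methylcellulose, 1% Tween 80). Orbital blood at 0.083–24 h (12 points). Plasma concentration–time profiles gave Cl, Vdss, AUC, T1/2, Tmax, Cmax, MRT and absolute F.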

Data set [2] has as its system SH-SY5Y. The data set is described as follows: Neuroprotection against H2O2-induced cell death in human SH-SY5Y cells assessed as cell viability at 10 uM preincubated for 6 hrs followed by H2O2 addition and measured after 24 hrs by MTT assay relative to control. It counts as functional. The conditions noted are these: read-out: Activity. The method, boiled down: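 SH-SY5Y cells pretreated with 1 at 1 or 10 μM, then exposed to 600 μM H₂O₂. Viability by MTT, expressed as % of control. DMSO below 0.1%. Mean ± S.E.M. of three independent experiments.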

Data set [3] in a line: Activation of PI3K/Akt/mTOR signaling in human SH-SY5Y cells assessed as up regulation of HO-1 expression after 24 hrs by Western blot analysis. It counts as cell-based. In a few lines:
(§2)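 HO-1 western blot in SH-SY5Y cells incubated 24 h with 1 at 0.1, 1 or 10 μM, without H₂O₂. Band densitometry expressed as % of control. Mean ± S.E.M. from three independent experiments.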

A short description of data set [4]: Activation of PI3K/Akt/mTOR signaling in human SH-SY5Y cells assessed as up regulation of H2O2-induced HO-1 expression at 10 uM preincubated for 6 hrs followed by H2O2 addition and after 24 hrs in presence of JNK inhibitor SP600125 by Western blot analysis. The class given is cell-based. In a few lines:
(§3)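 SH-SY5Y cells preincubated 1 h with one inhibitor: SB203580 10 μM, LY294002 5 μM, U0126 10 μM, SP600125 5 μM or rapamycin 100 nM. Then 1 (10 μM) for 6 h, then 600 μM H₂O₂. HO-1 measured by western blot and densitometry. Mean ± S.E.M., three independent experiments.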
(In general: A western blot detects proteins with antibodies after separation by electrophoresis.)

The test system of data set [5] is SH-SY5Y. The data set is described as follows: Protection against H2O2-induced apoptosis in human SH-SY5Y cells assessed as late apoptotic cells at 1 uM preincubated for 6 hrs followed by H2O2 addition and measured after 24 hrs by Annexin V-FITC/propidium iodide staining based flow cytometry (reference value: 3.5%). The class given is functional.
Data set [6] relates to Mus musculus. The data set is described as follows: Anti-parkinson's activity in MPTP-induced C57Bl/6 mouse model of Parkinson's disease assessed as decrease in ratio of Bax/Bcl2 expression in striatum at 10 to 20 mg/kg, ig pretreated for 10 days followed by MPTP challenge measured 10 days post MPTP addition by Western blot analysis. It counts as functional, organism-based.

Data set [7] in a line: Activation of PI3K/Akt/mTOR signaling in human SH-SY5Y cells assessed as up regulation of HO-1 expression at 0.1 uM after 24 hrs by Western blot analysis relative to control. The class given is cell-based. In a few lines:
as §2

The nature of data set [8]: Activation of PI3K/Akt/mTOR signaling in human SH-SY5Y cells assessed as up regulation of H2O2-induced HO-1 expression at 10 uM preincubated for 6 hrs followed by H2O2 addition and after 24 hrs in presence of p38 MAPK inhibitor SB203580 by Western blot analysis. It counts as cell-based. In a few lines:
as §3

Data set [9] in a line: Cmax in Sprague-Dawley rat at 25 mg/kg, po by LC-MS/MS analysis. It counts as ADME, organism-based. Also noted: dose 25 mg/kg, route oral. The conditions noted are these: in vivo. In a few lines: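 Male Sprague–Dawley rats dosed with 1 at 5 mg/kg i.v. (vehicle 5% DMSO, 2% F68, 93% saline) or 25 mg/kg p.o. (0.5% methylcellulose with 1% Tween 80). Orbital blood sampled at 0.083–24 h, 12 time points. Plasma PK parameters derived. Mean ± SD, n = 3.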

A short description of data set [10]: Tmax in Sprague-Dawley rat at 25 mg/kg, po by LC-MS/MS analysis. The class given is ADME, organism-based. The conditions noted are these: in vivo. In a few lines: as §1
In data set [11] the test system is SH-SY5Y. The data set is described as follows: Neuroprotection against H2O2-induced cell death in human SH-SY5Y cells at 10 uM preincubated for 6 hrs followed by H2O2 addition and measured after 24 hrs in presence of HO-1 inhibitor ZnPPIX by MTT assay. The class given is functional, cell-based. In a few lines: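 Cells pretreated with ZnPPIX (10 μM) for 1 h and with 1 (10 μM) for 6 h, then exposed to 600 μM H₂O₂ for 24 h. Viability by MTT. Mean ± S.E.M., three independent experiments.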
In general terms: Tetrazolium assays rely on reduction of a dye to a coloured formazan, in cell work by metabolically active cells.

A short description of data set [12]: Activation of PI3K/Akt/mTOR signaling in human SH-SY5Y cells assessed as increase in mTOR phosphorylation after 5 to 360 mins by Western blot analysis. It counts as cell-based. The method, boiled down: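 SH-SY5Y cells, unstimulated, exposed to 1 for 5, 15, 30, 60, 120, 240 or 360 min. Phospho-AKT and phospho-mTOR measured by western blot, reported as p-AKT/t-AKT and p-mTOR/t-mTOR ratios after densitometry. Mean ± S.E.M. of three independent experiments.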

The test system of data set [13] is SH-SY5Y. The data set is described as follows: Neuroprotection against H2O2-induced cell death in human SH-SY5Y cells preincubated for 6 hrs followed by H2O2 addition and measured after 24 hrs by MTT assay. The class given is functional, cell-based. The method, boiled down:
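Primary screen at 100 μM, then dose-response. SH-SY5Y cells pretreated, then exposed to 600 μM H₂O₂ (the level chosen from a 100–1000 μM, 24 h viability titration). EC₅₀ is the concentration giving 50% of maximal effect. N-acetyl-L-cysteine served as positive control. DMSO below 0.1%. Mean ± S.E.M. of three experiments.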

The test system of data set [14] is SH-SY5Y. The data set is described as follows: Protection against H2O2-induced oxidative stress in human SH-SY5Y cells assessed as reactive oxygen species level at 10 uM preincubated for 6 hrs followed by H2O2 addition and measured after 24 hrs by DHE dye based flow cytometry (reference value: 18.6%). It counts as functional. For orientation: Flow cytometry measures light scatter and fluorescence of single cells or particles in a stream.

In data set [15] the test system is Mus musculus. The data set is described as follows: Anti-parkinson's activity in MPTP-induced C57Bl/6 mouse model of Parkinson's disease assessed as decrease in ratio of Bax/Bcl2 expression in substantia nigra at 10 to 20 mg/kg, ig pretreated for 10 days followed by MPTP challenge measured 10 days post MPTP addition by Western blot analysis. The class given is functional, organism-based. The method, boiled down: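 Substantia nigra from MPTP mice. Bax, Bcl-2 and cleaved caspase-3 measured by western blot, with Bcl-2/Bax ratio by densitometry. Mean ± S.D., n = 6 mice/group.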

Data set [16] concerns SH-SY5Y. The data set is described as follows: Protection against H2O2-induced mitochondrial dysfunction in human SH-SY5Y cells assessed as mitochondrial membrane potential at 1 uM preincubated for 6 hrs followed by H2O2 addition and measured after 24 hrs by Rh123 staining based flow cytometry (reference value: 26.31 +/- 3.32%). It counts as functional. In a few lines:
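ΔΨm examined by inverted fluorescence microscopy and flow cytometry after pretreatment (1, 10 μM) and 600 μM H₂O₂. Reported as % of control. Mean ± S.E.M., three independent experiments.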

Data set [17] deals with SH-SY5Y. The data set is described as follows: Protection against H2O2-induced oxidative stress in human SH-SY5Y cells assessed as increase in SOD activity preincubated for 6 hrs followed by H2O2 addition and measured after 24 hrs by xanthine oxidase method. It counts as functional, cell-based. In a few lines: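 Cellular SOD activity (units) and MDA content (μmol/g) measured in SH-SY5Y after pretreatment (1, 10 μM) and 600 μM H₂O₂. Mean ± S.E.M. of three independent experiments.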

For the molecule `COC(=O)[C@H](Cc1ccccc1)NC(=O)/C=C/c1ccc(O)c(O)c1` [N-CAFFEOYL-PHENYLALANINE METHYL ESTER], in data set [1], the Vd was determined as 2.25 L/kg. In addition, the viability at 10 µM in data set [2] is 80.8 to 89%. Also, the Activity entry in [3] is “Dose-dependent effect”; in data set [5], 3.9%; in data set [7] it was 111%; in data set [14], 6.6%; in data set [16] it was 79.4%; in data set [17], “Dose-dependent effect”. In addition, the result in data set [4], in [6], in data set [8], in data set [12] and in data set [15] was Active. Also, the highest level in data set [9] (Cmax) was 808 ng/mL. In addition, the Tmax in data set [10] stood at 2 h. For the same molecule, the outcome in [11] was inactive. Besides, it took 4.26 µM to reach a half-maximal effect in data set [13] (EC50).
